The subject of data set [1] is Rattus norvegicus. The experiment in a line: Drug metabolism in rat assessed as formation of N-(2-((4-fluorobenzyl)(methyl)amino)-2-oxo-1-phenylethyl)-2-(4'-(1-hydroxy-2-methylpropan-2-yl)biphenyl-2-ylcarboxamido)quinoline-6-carboxamide at 30 mg/kg, po administered as single dose. The data set is classed as ADME, organism-based. On the set-up: dose 30 mg/kg, route oral. The settings on record: in vivo.

The subject of data set [2] is Rattus norvegicus. Put plainly: Antiobesity activity in high fat diet-induced obese Sprague-Dawley rat assessed as reduction of food intake at 10 mg/kg, po qd for 7 days relative to control. The data set is classed as functional. Also noted: scale not given: the % may be the effect or the level left. A digest of the protocol: (§1)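 Seven-day rat study: once-daily oral dosing at 3, 10 or 30 mg/kg, with 1, 3 and 100 mg/kg also used for one series. Compounds were given as spray-dried dispersions in hydroxypropylmethylcellulose acetate succinate. Food intake, body weight, liver TG and serum ALT were measured against vehicle. Systemic exposure was reported as AUC (ng h/mL). Significance versus vehicle was set at P ≤ 0.05.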

Data set [3] has as its system Rattus norvegicus. Put plainly: Toxicity in high fat diet-induced obese Sprague-Dawley rat assessed as change in serum ALT level at 3 mg/kg, po qd for 7 days relative to control. The class given is organism-based. Also noted: dose 3 mg/kg, route oral. The settings on record: in vivo, 168 h. A digest of the protocol: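 Seven-day study in high-fat-diet rats. Compound was given once daily by mouth as a spray-dried dispersion, with vehicle controls. Serum ALT was measured alongside food intake, body weight, liver TG and systemic exposure (AUC). ALT is expressed as % change versus vehicle, with significance set at P ≤ 0.05.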

The subject of data set [4] is Rattus norvegicus. Put plainly: Antiobesity activity in high fat diet-induced obese Sprague-Dawley rat assessed as reduction in body weight at 10 mg/kg, po administered daily for 3 days relative to dirlotapide. The data set is classed as functional. Also noted: scale not given: the % may be the effect or the level left.
In data set [5] the test system is Rattus norvegicus. The experiment in a line: Drug metabolism in rat assessed as formation of 2-(4'-tert-butylbiphenyl-2-ylcarboxamido)-N-(2-(methylamino)-2-oxo-1-phenylethyl)quinoline-6-carboxamide at 30 mg/kg, po administered as single dose. The data set is classed as ADME, organism-based. Also noted: dose 30 mg/kg, route oral. To be noted: in vivo.
Data set [6] relates to Rattus norvegicus. The experiment in a line: Antiobesity activity in high fat diet-induced obese Sprague-Dawley rat assessed as reduction of triglyceride accumulation in liver at 30 mg/kg, po qd for 7 days relative to control. On the set-up: scale not given: the % may be the effect or the level left. The class given is functional. The procedure, abridged: as §1
The nature of data set [7]: Fraction unbound in human HepG2 cells by equilibrium dialysis. The class given is ADME, cell-based. The procedure, abridged: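 Protein binding was measured by equilibrium dialysis under the conditions of the apoB secretion assay in human HepG2 cells, to give unbound fraction.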
For data set [8], the system named is Rattus norvegicus. The experiment in a line: Antiobesity activity in high fat diet-induced obese Sprague-Dawley rat assessed as reduction in body weight at 3 mg/kg, po administered daily for 3 days relative to control. The class given is functional. On the set-up: scale not given: the % may be the effect or the level left.
Data set [9] has as its system Rattus norvegicus. Put plainly: Antiobesity activity in high fat diet-induced obese Sprague-Dawley rat assessed as reduction of triglyceride accumulation in liver at 10 mg/kg, po administered daily for 3 days relative to dirlotapide. The class given is functional. Also noted: scale not given: the % may be the effect or the level left. The procedure, abridged: (§2)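 Male Sprague–Dawley rats (~300 g, n = 5 per group) were acclimatized for seven days to a high-fat diet (45% kcal from fat). They received three consecutive daily oral gavage doses 1.5 h before the dark cycle. Vehicle was SEDDS:H2O 10:90, with SEDDS made of Miglyol 812 10%, triacetin 30%, polysorbate 80 20% and Capmul MCM 30%. Food intake was recorded during dosing, and liver TG was measured afterwards, both against vehicle.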

Data set [10] has as its system Rattus norvegicus. The experiment in a line: Antiobesity activity in high fat diet-induced obese Sprague-Dawley rat assessed as reduction in body weight at 1 mg/kg, po administered daily for 3 days relative to dirlotapide. On the set-up: scale not given: the % may be the effect or the level left. The class given is functional.
Data set [11] deals with Rattus norvegicus. The experiment in a line: Antiobesity activity in high fat diet-induced obese Sprague-Dawley rat assessed as reduction in body weight at 10 mg/kg, po administered with 25% SDD formulation daily for 3 days relative to control. The data set is classed as functional. Also noted: scale not given: the % may be the effect or the level left.
The test system of data set [12] is Rattus norvegicus. The experiment in a line: Antiobesity activity in high fat diet-induced obese Sprague-Dawley rat assessed as reduction in body weight at 100 mg/kg, po administered daily for 3 days relative to control. The data set is classed as functional. Also noted: scale not given: the % may be the effect or the level left.
The test system of data set [13] is Rattus norvegicus. Put plainly: Antiobesity activity in po dosed high fat diet-induced obese Sprague-Dawley rat assessed as reduction of reduction of triglyceride accumulation in liver administered daily for 3 days. The data set is classed as functional. To be noted: 72 h, read-out: MED. A digest of the protocol:
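Male Sprague–Dawley rats (about 300 g; n = 5 per group) were acclimatized for seven days to a high-fat diet (45% kcal from fat). They received three consecutive daily oral gavage doses in SEDDS:H₂O 10:90 vehicle 1.5 h before the dark cycle. Food intake was recorded, and liver TG was then measured against the vehicle group.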

Data set [14] has as its system Rattus norvegicus. The experiment in a line: Antiobesity activity in po dosed high fat diet-induced obese Sprague-Dawley rat assessed as reduction of food intake administered daily for 3 days. The class given is functional. To be noted: 72 h, read-out: MED. The procedure, abridged: as §2
Data set [15] has as its system Rattus norvegicus. The experiment in a line: Antiobesity activity in high fat diet-induced obese Sprague-Dawley rat assessed as reduction of food intake at 1 mg/kg, po administered daily for 3 days relative to dirlotapide. The data set is classed as functional. Also noted: scale not given: the % may be the effect or the level left. A digest of the protocol: as §2

The subject of data set [16] is Rattus norvegicus. The experiment in a line: Antiobesity activity in high fat diet-induced obese Sprague-Dawley rat assessed as reduction of food intake at 100 mg/kg, po administered daily for 3 days relative to dirlotapide. The data set is classed as functional. Also noted: scale not given: the % may be the effect or the level left. A digest of the protocol: as §2

The subject of data set [17] is Rattus norvegicus. Put plainly: Antiobesity activity in high fat diet-induced obese Sprague-Dawley rat assessed as reduction of food intake at 30 mg/kg, po administered daily for 3 days relative to control. The data set is classed as functional. On the set-up: scale not given: the % may be the effect or the level left. The procedure, abridged: as §2
Data set [18] deals with Rattus norvegicus. The experiment in a line: Antiobesity activity in high fat diet-induced obese Sprague-Dawley rat assessed as reduction of food intake at 30 mg/kg, po qd for 7 days relative to control. The data set is classed as functional. On the set-up: scale not given: the % may be the effect or the level left. A digest of the protocol:
as §1

Data set [19] relates to Rattus norvegicus. The experiment in a line: Antiobesity activity in high fat diet-induced obese Sprague-Dawley rat assessed as reduction in body weight at 30 mg/kg, po administered daily for 3 days relative to dirlotapide. The data set is classed as functional. Also noted: scale not given: the % may be the effect or the level left.
Data set [20] concerns Rattus norvegicus. The experiment in a line: Antiobesity activity in high fat diet-induced obese Sprague-Dawley rat assessed as reduction of food intake at 3 mg/kg, po administered daily for 3 days relative to dirlotapide. The data set is classed as functional. On the set-up: scale not given: the % may be the effect or the level left. A digest of the protocol: as §2
The subject of data set [21] is Rattus norvegicus. The experiment in a line: Antiobesity activity in high fat diet-induced obese Sprague-Dawley rat assessed as reduction of food intake at 30 mg/kg, po administered daily for 3 days relative to dirlotapide. The data set is classed as functional. On the set-up: scale not given: the % may be the effect or the level left. The procedure, abridged:
as §2

In a further data set the test system is Canis familiaris. Put plainly: Drug metabolism in beagle dog assessed as formation of 2-(4'-tert-butylbiphenyl-2-ylcarboxamido)-N-(2-(methylamino)-2-oxo-1-phenylethyl)quinoline-6-carboxamide at 2.5 mg/kg, po administered as single dose. The data set is classed as ADME, organism-based, Canis lupus familiaris. On the set-up: dose 2.5 mg/kg, route oral. The settings on record: in vivo.

By fraction unbound is commonly meant the share of the substance not bound to proteins or other matrix. In the case of `CN(Cc1ccc(F)cc1)C(=O)[C@@H](NC(=O)c1ccc2nc(NC(=O)c3ccccc3-c3ccc(C(C)(C)C)cc3)ccc2c1)c1ccccc1`, the Drug metabolism entry in the data set on Rattus norvegicus [1], in the data set on Rattus norvegicus [5] and in the data set on Canis familiaris was “Active” each time. For the same compound, the Activity in the data set on Rattus norvegicus [2] came to 51%; in the data set on Rattus norvegicus [3] it was 168%; in the data set with Rattus norvegicus [4], 97%; with Rattus norvegicus [6], 212%; in the data set with Rattus norvegicus [8], 67%; with Rattus norvegicus [9], 120%. The Activity is on record as 25% in the data set on Rattus norvegicus [10]; 96% in the data set with Rattus norvegicus [11]; 107% with Rattus norvegicus [12]; 5% with Rattus norvegicus [15]; 35% in the data set with Rattus norvegicus [16]; 41% with Rattus norvegicus [17]. The Activity with Rattus norvegicus [18] was determined as 48%; with Rattus norvegicus [19], 75%; in the data set with Rattus norvegicus [20], 6%; in the data set with Rattus norvegicus [21] it was 37%. In addition, in data set [7], the fraction unbound came to 0.00063. Further, the minimal effective dose in the data set with Rattus norvegicus [13] and in the data set with Rattus norvegicus [14] was 3 mg/kg each time.

The values above are taken from ChEMBL document CHEMBL2146366, “Discovery of microsomal triglyceride transfer protein (MTP) inhibitors with potential for decreased active metabolite load compared to dirlotapide” (Bioorg Med Chem Lett, 2011).
